Experimental data reported in ChEMBL document CHEMBL1148398, “Design, synthesis, and biological evaluation of thio-containing compounds with serum HDL-cholesterol-elevating properties” (2004).

Key:
Format in all cases: functional
[1] = system: Cricetinae gen. sp.; assay: Percent change in high-density lipoprotein cholesterol following oral administration of compound in hypercholesterolemic hamsters at 100 mg/kg/day for 14 days
Procedure, shortened: (§1)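 Male Syrian Golden hamsters pre-fed chow plus 0.25% cholesterol for 2 weeks and kept on it. Dosed 100 mg/kg/day by oral gavage in 2% Tween 80/saline for 14 days. Serum total cholesterol and glycerol-blanked triglycerides read enzymatically; lipoproteins separated by FPLC with cholesterol measured in each fraction. % change versus vehicle controls; six per group, p < 0.05.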

[2] = system: Rattus norvegicus; assay: Percent change in low-density lipoprotein cholesterol following oral administration of compound in normal chow-fed rats at 100 mg/kg/day for 4 days
Procedure, shortened: (§2)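 Chow-fed male Sprague–Dawley CD rats, 60–80 g, gavaged 100 mg/kg/day for 4 days in 1.3% Tween 80/0.25% CMC. Fasted overnight, bled 24 h after the last dose. Total cholesterol and glycerol-blanked triglycerides read enzymatically; lipoproteins by FPLC with cholesterol per fraction. % change versus control; six per group, p < 0.05.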

[3] = system: Cricetinae gen. sp.; assay: Percent change in triglycerides following oral administration of compound in hypercholesterolemic hamsters at 100 mg/kg/day for 14 days; procedure, shortened: as §1
[4] = system: Cricetinae gen. sp.; assay: Percent change in low-density lipoprotein cholesterol following oral administration of compound in hypercholesterolemic hamsters at 100 mg/kg/day for 14 days; procedure, shortened: as §1
[5] = system: Rattus norvegicus; assay: Percent change in very low-density lipoprotein cholesterol following oral administration of compound in normal chow-fed rats at 100 mg/kg/day for 4 days; procedure, shortened: as §2
[6] = system: Rattus norvegicus; assay: Percent change in total plasma cholesterol in hypercholesterolemic rats dosed at 100 mg/kg/day for 8 days
[7] = system: Cricetinae gen. sp.; assay: Percent change in very low-density lipoprotein cholesterol following oral administration of compound in hypercholesterolemic hamsters at 100 mg/kg/day for 14 days; procedure, shortened: as §1
[8] = system: Cricetinae gen. sp.; assay: Percent change in total plasma cholesterol following oral administration of compound in hypercholesterolemic hamsters at 100 mg/kg/day for 14 days; procedure, shortened: as §1
[9] = system: Rattus norvegicus; assay: Percent change in total plasma cholesterol following oral administration of compound in normal chow-fed rats at 100 mg/kg/day for 4 days; procedure, shortened: as §2
[10] = system: Rattus norvegicus; assay: Percent change in triglycerides following oral administration of compound in normal chow-fed rats at 100 mg/kg/day for 4 days; procedure, shortened: as §2
[11] = system: Rattus norvegicus; assay: Percent change in high-density lipoprotein cholesterol following oral administration of compound in normal chow-fed rats at 100 mg/kg/day for 4 days; procedure, shortened: as §2
[12] = system: Rattus norvegicus; assay: Percent change in high-density lipoprotein cholesterol in hypercholesterolemic rats dosed at 100 mg/kg/day for 8 days
[13] = system: Rattus norvegicus; assay: Percent change in triglycerides in hypercholesterolemic rats at a dose of 100 mg/kg/day for 8 days

Row | SMILES | Change [1] [%] | Change [2] [%] | Change [3] [%] | Change [4] [%] | Change [5] [%] | Change [6] [%] | Change [7] [%] | Change [8] [%] | Change [9] [%] | Change [10] [%] | Change [11] [%] | Change [12] [%] | Change [13] [%]
1 | CCN1CC(=O)N(c2ccc(C)cc2C)C1=S | 33.3 | 8.3 | 9.6 | -11.6 | 15.6 | 25 | 14.5 | 10.7 | 55.5 | -35.4 | 61.2 | 83 | -34
2 | CCN1CC(=O)N(c2ccccc2C(C)C)C1=S | 19.5 | 24.6 | -10.1 | -41 | 73.7 | 71 | -4.5 | -5.9 | 111.4 | -27.5 | 90.6 | 201 | 10
3 | CCN1CC(=O)N(c2c(C)cccc2Cl)C1=S | 13.8 | -35 | -77.1 | -39.1 | 41.4 | -34 | -74.4 | -32.2 | 79.8 | -57.1 | 62.9 | 222 | -20
